From ChEMBL document CHEMBL1122465, “Transport of antimicrobial agents using peptide carrier systems: anticandidal activity of m-fluorophenylalanine--peptide conjugates” (1983)
Values after ≈ are worked out from the molar mass of the structure shown. Square brackets hold non-standard residues; d marks the D form. Peptide text beside a SMILES is read from it. Phe(3-F) = N[C@@H](Cc1cccc(F)c1)C(=O)O

Columns and labels:
Assay type in all cases: functional
Candida albicans [1] = experiment: Zone developed against Candida albicans, when a 6.0 ug/disc was added
Candida albicans [2] = experiment: Zone developed against Candida albicans, when a 25.0 ug/disc was added
Candida albicans [3] = experiment: Zone developed against Candida albicans, when a 3.0 ug/disc was added
Candida albicans [4] = experiment: Zone developed against Candida albicans, when a 12.5 ug/disc was added
Candida albicans [5] = experiment: Minimum inhibitory concentration was determined for Candida albicans strain B311, by a microtiter broth dilution assay
Method in brief: (§1)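 Twofold broth dilution in yeast carbon base medium with 200 μg/mL sodium glutamate, compounds 250 to 0.25 μg/mL. Inoculum grown in YCB-glutamate 15 h at 37 °C; final ~10⁴ cfu/mL. Incubated at 37 °C, read at 24 and 48 h for growth inhibition; MIC taken as lowest inhibiting concentration.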

Candida albicans [6] = experiment: Minimum inhibitory concentration was determined for Candida albicans strain 759, by a microtiter broth dilution assay; method in brief: as §1
Candida albicans [7] = experiment: Zone developed against Candida albicans B-311, when a 12.5 ug/disc was added
Candida albicans [8] = experiment: Zone developed against Candida albicans, when a 25.0 ug/disc was added; 25-31

| MIC (Candida albicans [5]) [µg/mL] | MIC (Candida albicans [6]) [µg/mL] | SMILES | Zone size (Candida albicans [1]) [mm] | Zone size (Candida albicans [2]) [mm] | Zone size (Candida albicans [3]) [mm] | Zone size (Candida albicans [4]) [mm] | Zone size (Candida albicans [7]) [mm] | further results |
| --- | --- | --- | --- | --- | --- | --- | --- | --- |
| – | – | C[C@H](N)C(=O)N[C@@H](C)C(=O)O.C[C@H](NC(=O)[C@H](C)NC(=O)[C@@H](N)Cc1cccc(F)c1)C(=O)O | 16 | 24 | 0 | 18 | – | – |
| > 200 | > 200 | C[C@H](NC(=O)[C@H](N)Cc1cccc(F)c1)C(=O)O | – | – | – | – | – | – |
| – | – | C[C@H](N)C(=O)N[C@@H](C)C(=O)O.C[C@H](NC(=O)[C@@H](N)Cc1cccc(F)c1)C(=O)O | 0 | 0 | 0 | 0 | – | – |
| – | – | C[C@H](N)C(=O)N[C@@H](C)C(=O)N[C@@H](C)C(=O)O.C[C@H](NC(=O)[C@H](C)NC(=O)[C@@H](N)Cc1cccc(F)c1)C(=O)O | 0 | 0 | 0 | 0 | – | – |
| 0.5 (≈ 1.54 µM) | 2 (≈ 6.15 µM) | C[C@H](NC(=O)[C@H](C)NC(=O)[C@@H](N)Cc1cccc(F)c1)C(=O)O | – | – | – | – | 24 | – |
| > 250 | > 250 | N[C@@H](Cc1cccc(F)c1)C(=O)O | – | – | – | – | – | – |
| – | – | C[C@H](NC(=O)[C@H](C)NC(=O)[C@@H](N)Cc1cccc(F)c1)C(=O)O.NCC(=O)N[C@@H](Cc1ccccc1)C(=O)O | 0 | 0 | 0 | 0 | – | – |
| – | – | C[C@H](NC(=O)[C@@H](N)Cc1cccc(F)c1)C(=O)O.NCC(=O)N[C@@H](Cc1ccccc1)C(=O)O | 0 | 0 | 0 | 0 | – | – |
| 2 (≈ 6.15 µM) | 63 (≈ 194 µM) | C[C@H](N)C(=O)N[C@@H](C)C(=O)N[C@@H](Cc1cccc(F)c1)C(=O)O (H-Ala-Ala-[Phe(3-F)]-OH) | – | – | – | – | – | – |
| – | – | C[C@H](NC(=O)[C@H](C)NC(=O)[C@@H](N)Cc1cccc(F)c1)C(=O)O.N[C@@H](Cc1ccccc1)C(=O)O | – | – | – | – | 0 | – |
| > 250 | > 250 | C[C@H](NC(=O)[C@H](C)NC(=O)[C@H](N)Cc1cccc(F)c1)C(=O)O | – | – | – | – | – | – |
| – | – | C[C@H](NC(=O)CN)C(=O)O.C[C@H](NC(=O)[C@@H](N)Cc1cccc(F)c1)C(=O)O | 0 | – | 0 | 0 | – | Zone size (Candida albicans [8]): 25 mm |
| – | – | C[C@H](NC(=O)[C@H](C)NC(=O)[C@@H](N)Cc1cccc(F)c1)C(=O)O.N[C@@H](CC(=O)O)C(=O)O | – | – | – | – | 26 | – |
| 8 (≈ 18 µM) | 63 (≈ 141 µM) | CSCC[C@H](NC(=O)[C@H](CCSC)NC(=O)[C@@H](N)Cc1cccc(F)c1)C(=O)O | – | – | – | – | – | – |
| – | – | C[C@H](NC(=O)[C@H](C)NC(=O)[C@@H](N)Cc1cccc(F)c1)C(=O)O.N[C@@H](Cc1c[nH]c2ccccc12)C(=O)O | – | – | – | – | 24 | – |
| > 250 | > 250 | CSCC[C@H](NC(=O)[C@H](CCSC)NC(=O)[C@H](N)Cc1cccc(F)c1)C(=O)O | – | – | – | – | – | – |
| – | – | C[C@H](NC(=O)CN)C(=O)O.C[C@H](NC(=O)[C@H](C)NC(=O)[C@@H](N)Cc1cccc(F)c1)C(=O)O | 0 | 25 | 0 | 18 | – | – |
| – | – | C[C@H](N)C(=O)N[C@@H](C)C(=O)N[C@@H](C)C(=O)O.C[C@H](NC(=O)[C@@H](N)Cc1cccc(F)c1)C(=O)O | 0 | 0 | 0 | 0 | – | – |
| – | – | C[C@H](NC(=O)[C@H](C)NC(=O)[C@@H](N)Cc1cccc(F)c1)C(=O)O.N[C@@H](Cc1c[nH]cn1)C(=O)O | – | – | – | – | 25 | – |
| – | – | CC[C@H](C)[C@H](N)C(=O)O.C[C@H](NC(=O)[C@H](C)NC(=O)[C@@H](N)Cc1cccc(F)c1)C(=O)O | – | – | – | – | 27 | – |
| 2 (≈ 7.87 µM) | 4 (≈ 15.7 µM) | C[C@H](NC(=O)[C@@H](N)Cc1cccc(F)c1)C(=O)O | – | – | – | – | – | – |
| – | – | C[C@H](NC(=O)[C@H](C)NC(=O)[C@@H](N)Cc1cccc(F)c1)C(=O)O.O=C(O)[C@@H]1CCCN1 | – | – | – | – | 27 | – |
